These results are taken from PMC4767723 (Drugs in R&D, 2016).

The conditions of data set [1]: for Increase in AUC with fostamatinib / Individual Cmax differences (warfarin alone to warfarin plus fostamatinib): human; for Increase in AUC with fostamatinib / Individual Cmax differences (warfarin alone to warfarin plus fostamatinib) / Individual AUC differences / Prolongation of t½λz: in vivo.
The format of data set [2] is in vivo, human. The following applies: for Change in AUCss on fostamatinib co-administration with OC / Change in Cmax,ss on fostamatinib co-administration with OC: increase in exposure.
Experiment in data set [3]: not given
This is another data set of the same source.

The subject of a further data set is BCRP. The following applies: read-out: half maximal inhibitory concentration (IC50), BCRP; in vitro; ref AstraZeneca, data on file; cited from earlier work.
For data set [4] the following is noted: typical value; not determined in the current studies; cited from earlier work.
Data set [5] concerns progesterone, luteinizing hormone, follicle-stimulating hormone, sex hormone-binding globulin. Nature of the data set: OC interaction study, pharmacodynamics. In kind it is in vivo, human.
Data set [6] concerns international normalized ratio (INR). Briefly: Warfarin interaction study, pharmacodynamics. Set-up: species or system human. The following applies: in vivo.
A short description of data set [7]: Safety and tolerability, all three studies. In kind it is in vivo, human. The method in brief:
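Healthy subjects. Safety set was everyone given at least one dose of investigational product, with all available data used. Assessed throughout: incidence and severity of adverse events, clinical laboratory data, vital signs, 12-lead ECG and physical examination. AEs were tabulated by MedDRA. In the statin study, single statin doses were given alone and then with fostamatinib in a two-period, fixed-sequence design.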

The conditions of data set [8]: cited from earlier work.
[9] abbreviates: fostamatinib co-administration with OC.

Read-outs that look alike come from different tables or passages of the source.

As for `CC(=O)C[C@H](c1ccccc1)c1c(O)c2ccccc2oc1=O` [R-Warfarin, R-warfarin], in data set [1], the “Increase in AUC with fostamatinib” value stood at 18%, the “Individual Cmax differences (warfarin alone to warfarin plus fostamatinib)” value was −16.1 to 22%, the “Individual AUC differences” value was 5.0-33.0% and the “Prolongation of t½λz” value was “approximately 6 h”.

`C#C[C@]1(O)CC[C@H]2[C@@H]3CCC4=CC(=O)CC[C@@H]4[C@H]3CC[C@@]21CC` [Levonorgestrel, levonorgestrel]: the “AUCss ratio Microgynon + fostamatinib/microgynon alone” value in [2] (geometric LS mean ratio) was 105.1%. Besides, in [2], the “Change in AUCss on fostamatinib co-administration with OC” value was determined as 5% and the “Change in Cmax,ss on fostamatinib co-administration with OC” value is listed as −3%.

With `CCC(C)(C)C(=O)O[C@H]1C[C@@H](C)C=C2C=C[C@H](C)[C@H](CC[C@@H]3C[C@@H](O)CC(=O)O3)[C@H]21` [Simvastatin, simvastatin], under “human, in vivo”, the “Change in tmax with fostamatinib” value was “marginal change” and the “Decrease in half-life in the presence of fostamatinib” value is “approximately 3 h”. For the same compound, the “Net apparent reduction in clearance” value (with fostamatinib) was 40.3%.

Take `COc1cc(Nc2ncc(F)c(Nc3ccc4c(n3)NC(=O)C(C)(C)O4)n2)cc(OC)c1OC` [R406]: the “Cmax,ss, geometric mean” value in [2] (Fostamatinib + OC, period 2 day 21) was found to be 812 ng/mL; in [1] (Fostamatinib + warfarin), 557 ng/mL. Moreover, the Increase in exposure entry in data set [3] (fostamatinib combined with rosuvastatin) is on record as “≈ 10%” and the Increase in exposure entry (fostamatinib combined with simvastatin) is given as “≈ 10%”. Moreover, the IC50 with BCRP was 31 nM. Besides, the half-life in data set [4] is ~ 14 h.

Regarding `COc1cc(Nc2ncc(F)c(Nc3ccc4c(n3)N(COP(=O)(O)O)C(=O)C(C)(C)O4)n2)cc(OC)c1OC` [Fostamatinib, fostamatinib], in data set [5] (setting [9]), the “Decrease in exposure to follicle-stimulating hormone” value is “≈ 20%” and the “Decrease in exposure to luteinizing hormone” value is “≈ 20%”. Besides, in data set [5] (in vivo), the “Luteinizing hormone AUCss ratio Microgynon + fostamatinib/microgynon alone” value is recorded as 83.2%, the “Luteinizing hormone Cmax,ss ratio Microgynon + fostamatinib/microgynon alone” value was determined as 75.6%, the “Progesterone AUCss ratio Microgynon + fostamatinib/microgynon alone” value is listed as 104.3% and the “Progesterone Cmax,ss ratio Microgynon + fostamatinib/microgynon alone” value is listed as 99.8%. In addition, in data set [6], the “AUCINR,0–168 ratio Warfarin + fostamatinib/warfarin alone” value is 97.0% and the “INRmax ratio Warfarin + fostamatinib/warfarin alone” value is recorded as 89.7%. Further, in data set [7], the Tolerability result is recorded as “well tolerated”. Besides, the IC50 in the data set with BCRP is 50 nM.

As for `CCC(C)(C)C(=O)O[C@H]1C[C@@H](C)C=C2C=C[C@H](C)[C@H](CC[C@@H](O)C[C@@H](O)CC(=O)O)[C@H]21` [Simvastatin acid, simvastatin acid], under “human, in vivo”, the “Decrease in half-life in the presence of fostamatinib” value was “about 1.5 h”, the “Increase in AUC with fostamatinib” value amounted to 74% and the “Increase in Cmax with fostamatinib” value is 83%.

`CC(C)c1nc(N(C)S(C)(=O)=O)nc(-c2ccc(F)cc2)c1/C=C/[C@@H](O)C[C@@H](O)CC(=O)O` [Rosuvastatin, rosuvastatin]: in data set [3] (human, in vivo), the “Increase in AUC with fostamatinib” value amounted to 96% and the “Increase in Cmax with fostamatinib” value is given as 88%. Besides, in data set [8], the “absorption (restricted by BCRP)” value is recorded as 50%.

Take `C#C[C@]1(O)CC[C@H]2[C@@H]3CCc4cc(O)ccc4[C@H]3CC[C@@]21C` [Ethinyl estradiol, ethinyl estradiol]: in [2] (geometric LS mean ratio), the “AUCss ratio Microgynon + fostamatinib/microgynon alone” value worked out at 128.2% and the “Cmax,ss ratio Microgynon + fostamatinib/microgynon alone” value came to 134.3%. Besides, in [2], the “Change in AUCss on fostamatinib co-administration with OC” value is given as 28% and the “Change in Cmax,ss on fostamatinib co-administration with OC” value is 34%.

In the case of `CC(=O)C[C@@H](c1ccccc1)c1c(O)c2ccccc2oc1=O` [S-Warfarin, S-warfarin], in [1], the “Increase in AUC with fostamatinib” value is recorded as 13%, the “Individual Cmax differences (warfarin alone to warfarin plus fostamatinib)” value is −25.6 to 27%, the “Individual AUC differences” value was 0.0-36.0% and the “Prolongation of t½λz” value is “approximately 6 h”.
